Results as given in ChEMBL document CHEMBL5033998, “Discovery of DDO-2213 as a Potent and Orally Bioavailable Inhibitor of the WDR5-Mixed Lineage Leukemia 1 Protein-Protein Interaction for the Treatment of MLL Fusion Leukemia” (J Med Chem, 2021).
Active and inactive are the calls of the source. No cut-off for these calls is given here.

Tests used:
[1] = Metabolic stability in rat liver microsomes assessed as clearance at 1 uM in presence of NADPH by LC-MS/MS analysis; format: ADME, Microsome
How it was run: (§1)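 Compound at 1 μM preincubated 5 min at 37 °C with human or rat liver microsomes (0.7 mg/mL) in 100 mM PBS pH 7.4; reaction started with 1 mM NADPH.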

MV4-11 [2] = experiment: Antitumor activity against human MV4-11 cells xenografted in Balb/c nude mouse assessed as tumor weight inhibition at 40 mg/kg, po administered daily for 21 days relative to control; format: functional; settings: MV4-11, po, 504 h, time 21 day
How it was run: (§2)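 MV4-11 flank xenografts (~5 × 10^6 cells) in female BALB/c nude mice, 6 per group; daily oral dosing (40, 80, 120 mg/kg) or saline vehicle for 21 days, then tumors excised and weighed.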

[3] = biological target: Histone-lysine N-methyltransferase, H3 lysine-79 specific (Homo sapiens, UniProt Q8TEK3); experiment: Inhibition of DOT1L (unknown origin) assessed as effect on H3K79 methylation incubated for 30 mins by Alphascreen assay
How it was run: (§3)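 AlphaScreen: enzyme, SAM and compound mixed in 10 mM PBS for 30 min at room temperature; acceptor beads and substrate antibody added, 30 min at room temperature, then streptavidin donor beads; read on AlphaScreen reader.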

[4] = Half life in Sprague-Dawley rat at 2 mg/kg, iv measured upto 24 hrs by LC-MS/MS analysis; format: ADME, organism-based; settings: in vivo
HUVEC = experiment: Antiproliferative activity against human HUVEC cells assessed as cell viability incubated for 72 hrs by CCK8 assay; format: cell-based
How it was run: (§4)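 Cells seeded at 3000–6000 per well, exposed to inhibitor at several concentrations for 72 h; viability read with CCK8 kit. MV4-11 and K562 grown in modified IMDM + 10% FBS, pen/strep; MOLM-13 in RPMI-1640 + 10% FBS; HUVEC in modified DMEM + 10% FBS; 37 °C, 5% CO2. IC50 as mean ± SD of three independent experiments.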

[5] = Apparent clearance in Sprague-Dawley rat at 10 mg/kg, po measured upto 24 hrs by LC-MS/MS analysis; format: ADME, organism-based; settings: in vivo
How it was run: (§5)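 Male SD rats, 6–8 weeks, 220 ± 30 g; single oral dose 10 mg/kg (n = 3). Plasma sampled at 0, 0.25, 0.5, 1, 2, 4, 6, 8 and 24 h, stored at −80 °C, quantified by LC-MS/MS; parameters reported as mean ± SEM.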

[6] = MRT in Sprague-Dawley rat at 2 mg/kg, iv measured upto 24 hrs by LC-MS/MS analysis; format: ADME, organism-based; settings: in vivo
[7] = Apparent volume of distribution in Sprague-Dawley rat at 10 mg/kg, po measured upto 24 hrs by LC-MS/MS analysis; format: ADME, organism-based; settings: in vivo, read-out: Vz/F; how it was run: as §5
[8] = biological target: T1, Histone-lysine N-methyltransferase 2A (Homo sapiens, UniProt Q03164); experiment: Inhibition of MLL1 (unknown origin) in human MV4-11 cells assessed as decrease in H3Kme3 level at 1 to 10 uM measured after 7 days by Western blot analysis; format: cell-based
T1 sequence (Q03164 1-2718 limits assumed): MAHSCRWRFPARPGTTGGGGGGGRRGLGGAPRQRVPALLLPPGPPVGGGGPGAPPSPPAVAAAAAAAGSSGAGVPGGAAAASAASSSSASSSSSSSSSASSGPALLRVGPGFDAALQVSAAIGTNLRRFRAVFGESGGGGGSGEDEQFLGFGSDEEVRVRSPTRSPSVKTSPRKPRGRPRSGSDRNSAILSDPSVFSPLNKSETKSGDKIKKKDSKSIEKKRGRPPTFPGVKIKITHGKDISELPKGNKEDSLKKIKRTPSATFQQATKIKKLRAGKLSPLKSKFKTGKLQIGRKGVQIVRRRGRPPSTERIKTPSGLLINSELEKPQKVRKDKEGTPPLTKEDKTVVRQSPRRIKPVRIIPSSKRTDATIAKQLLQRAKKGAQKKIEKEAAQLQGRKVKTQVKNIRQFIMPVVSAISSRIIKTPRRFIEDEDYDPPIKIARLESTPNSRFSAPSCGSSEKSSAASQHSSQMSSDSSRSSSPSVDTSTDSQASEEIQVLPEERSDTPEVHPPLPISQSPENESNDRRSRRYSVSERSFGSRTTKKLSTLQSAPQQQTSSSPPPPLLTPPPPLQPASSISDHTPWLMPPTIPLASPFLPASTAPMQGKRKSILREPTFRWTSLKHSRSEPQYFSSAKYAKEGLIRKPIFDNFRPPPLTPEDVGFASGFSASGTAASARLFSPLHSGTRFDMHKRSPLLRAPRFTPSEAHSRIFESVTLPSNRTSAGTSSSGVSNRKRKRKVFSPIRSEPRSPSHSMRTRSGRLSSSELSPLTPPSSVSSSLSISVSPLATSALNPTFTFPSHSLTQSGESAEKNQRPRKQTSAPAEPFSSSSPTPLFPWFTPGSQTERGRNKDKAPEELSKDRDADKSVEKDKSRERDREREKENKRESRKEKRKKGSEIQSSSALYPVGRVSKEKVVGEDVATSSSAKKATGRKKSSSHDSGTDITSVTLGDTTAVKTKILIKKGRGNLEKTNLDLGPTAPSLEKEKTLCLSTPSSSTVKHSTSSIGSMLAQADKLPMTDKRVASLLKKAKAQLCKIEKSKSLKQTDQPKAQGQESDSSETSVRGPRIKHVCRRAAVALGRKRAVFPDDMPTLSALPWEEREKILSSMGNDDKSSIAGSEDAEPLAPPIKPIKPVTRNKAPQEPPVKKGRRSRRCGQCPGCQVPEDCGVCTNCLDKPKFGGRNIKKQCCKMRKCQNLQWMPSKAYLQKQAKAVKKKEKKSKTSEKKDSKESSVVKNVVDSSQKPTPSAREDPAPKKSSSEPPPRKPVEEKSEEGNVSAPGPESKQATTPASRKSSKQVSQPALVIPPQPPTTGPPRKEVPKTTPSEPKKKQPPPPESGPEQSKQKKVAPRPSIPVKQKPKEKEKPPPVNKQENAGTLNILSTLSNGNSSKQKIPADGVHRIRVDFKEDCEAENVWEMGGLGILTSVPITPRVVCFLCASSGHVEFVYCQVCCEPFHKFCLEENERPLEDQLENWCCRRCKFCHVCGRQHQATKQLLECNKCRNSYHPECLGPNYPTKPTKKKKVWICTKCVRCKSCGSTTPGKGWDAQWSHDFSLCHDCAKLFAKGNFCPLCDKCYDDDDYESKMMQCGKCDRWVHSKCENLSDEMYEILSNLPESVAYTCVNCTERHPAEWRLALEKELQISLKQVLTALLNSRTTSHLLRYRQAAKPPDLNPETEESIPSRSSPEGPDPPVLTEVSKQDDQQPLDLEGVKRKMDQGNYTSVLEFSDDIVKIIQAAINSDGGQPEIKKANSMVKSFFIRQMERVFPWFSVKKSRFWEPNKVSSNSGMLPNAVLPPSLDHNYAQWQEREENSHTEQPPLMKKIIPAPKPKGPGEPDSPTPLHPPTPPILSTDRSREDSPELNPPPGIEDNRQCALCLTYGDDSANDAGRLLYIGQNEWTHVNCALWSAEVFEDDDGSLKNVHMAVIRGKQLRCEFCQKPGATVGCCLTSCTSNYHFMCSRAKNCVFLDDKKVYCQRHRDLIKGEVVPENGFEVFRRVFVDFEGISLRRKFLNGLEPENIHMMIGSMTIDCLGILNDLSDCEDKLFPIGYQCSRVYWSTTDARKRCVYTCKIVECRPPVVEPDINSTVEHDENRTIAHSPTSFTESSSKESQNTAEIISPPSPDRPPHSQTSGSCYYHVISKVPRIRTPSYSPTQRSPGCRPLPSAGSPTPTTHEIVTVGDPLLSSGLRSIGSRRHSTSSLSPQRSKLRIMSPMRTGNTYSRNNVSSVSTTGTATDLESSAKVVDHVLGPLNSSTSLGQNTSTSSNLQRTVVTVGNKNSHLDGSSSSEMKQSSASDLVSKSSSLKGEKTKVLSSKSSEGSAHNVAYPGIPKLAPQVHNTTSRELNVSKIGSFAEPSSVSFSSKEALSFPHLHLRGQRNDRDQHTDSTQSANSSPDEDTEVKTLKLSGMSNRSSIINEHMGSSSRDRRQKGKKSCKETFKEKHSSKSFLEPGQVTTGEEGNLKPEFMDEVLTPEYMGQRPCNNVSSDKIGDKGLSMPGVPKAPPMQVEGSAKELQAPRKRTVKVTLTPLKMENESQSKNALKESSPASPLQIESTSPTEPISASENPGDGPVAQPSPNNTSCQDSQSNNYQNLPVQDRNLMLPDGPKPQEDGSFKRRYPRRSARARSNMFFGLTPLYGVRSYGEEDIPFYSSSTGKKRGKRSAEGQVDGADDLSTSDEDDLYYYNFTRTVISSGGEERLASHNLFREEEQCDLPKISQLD
T1 sequence (Q03164 2719-3969 limits assumed): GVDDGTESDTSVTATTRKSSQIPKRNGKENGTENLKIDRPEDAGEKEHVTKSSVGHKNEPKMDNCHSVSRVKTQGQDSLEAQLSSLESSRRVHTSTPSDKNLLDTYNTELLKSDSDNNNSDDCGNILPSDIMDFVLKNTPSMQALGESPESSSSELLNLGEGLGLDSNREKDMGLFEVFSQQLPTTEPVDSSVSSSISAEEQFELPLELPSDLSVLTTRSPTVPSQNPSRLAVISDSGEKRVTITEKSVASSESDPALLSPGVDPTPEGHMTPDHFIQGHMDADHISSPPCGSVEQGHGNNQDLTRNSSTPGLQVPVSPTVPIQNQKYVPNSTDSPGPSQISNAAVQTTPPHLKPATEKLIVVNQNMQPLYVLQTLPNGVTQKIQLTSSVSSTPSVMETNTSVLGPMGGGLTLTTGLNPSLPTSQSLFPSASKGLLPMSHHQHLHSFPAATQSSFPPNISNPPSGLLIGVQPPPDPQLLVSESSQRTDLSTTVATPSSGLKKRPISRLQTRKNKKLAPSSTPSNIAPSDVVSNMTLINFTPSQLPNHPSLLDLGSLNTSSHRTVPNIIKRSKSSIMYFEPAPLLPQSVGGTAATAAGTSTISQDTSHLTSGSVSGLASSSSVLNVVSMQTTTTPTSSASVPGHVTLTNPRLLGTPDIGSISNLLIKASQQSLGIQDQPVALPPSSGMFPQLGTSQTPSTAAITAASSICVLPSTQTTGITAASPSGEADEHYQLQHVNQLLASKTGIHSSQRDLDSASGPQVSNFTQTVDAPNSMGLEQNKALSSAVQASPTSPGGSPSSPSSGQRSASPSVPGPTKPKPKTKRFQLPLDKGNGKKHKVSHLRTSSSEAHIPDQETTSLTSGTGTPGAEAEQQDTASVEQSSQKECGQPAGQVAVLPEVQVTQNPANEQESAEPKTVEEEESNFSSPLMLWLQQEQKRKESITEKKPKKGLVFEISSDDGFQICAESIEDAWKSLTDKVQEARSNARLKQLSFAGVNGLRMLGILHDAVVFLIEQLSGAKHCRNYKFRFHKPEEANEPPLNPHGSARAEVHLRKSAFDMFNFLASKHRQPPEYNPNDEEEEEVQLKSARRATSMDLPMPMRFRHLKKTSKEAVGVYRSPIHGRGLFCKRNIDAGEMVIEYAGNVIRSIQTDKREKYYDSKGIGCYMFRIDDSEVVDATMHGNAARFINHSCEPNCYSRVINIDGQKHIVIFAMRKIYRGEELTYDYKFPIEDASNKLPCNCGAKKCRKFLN
How it was run: (§6)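 MV4-11 cells exposed to 1, 2.5, 5 and 10 μM; H3K4me1/me2/me3 assessed by Western blot with histone H3 as loading control. Blots blocked in 1% BSA 1 h, primary antibody overnight at 4 °C, DyLight 800 secondary 1 h at 37 °C, infrared imaging.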

[9] = Metabolic stability in human liver microsomes assessed as clearance at 1 uM in presence of NADPH by LC-MS/MS analysis; format: ADME, Microsome; how it was run: as §1
[10] = Toxicity in Balb/c nude mouse xenografted with human MV4-11 cells assessed as body weight loss at 40 to 120 mg/kg, po administered daily for 21 days relative to control; format: organism-based; settings: in vivo, 504 h
How it was run: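 Nude BALB/c females bearing MV4-11 xenografts, dosed orally each day for 21 days at 40, 80 or 120 mg/kg, saline vehicle controls (6 mice/group); body weight recorded every other day.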

[11] = MRT in Sprague-Dawley rat at 10 mg/kg, po measured upto 24 hrs by LC-MS/MS analysis; format: ADME, organism-based; settings: in vivo; how it was run: as §5
MV4-11 [12] = experiment: Antitumor activity against human MV4-11 cells xenografted in Balb/c nude mouse assessed as tumor weight inhibition at 120 mg/kg, po administered daily for 21 days relative to control; format: functional; settings: MV4-11, po, 504 h; how it was run: as §2
[13] = biological target: T1, Histone-lysine N-methyltransferase 2A; experiment: Inhibition of MLL1 (unknown origin) in human MV4-11 cells assessed as decrease in H3Kme1 level at 1 to 10 uM measured after 7 days by Western blot analysis; format: cell-based; settings: dose 1-10 µM, time 7.0 day; how it was run: as §6
MV4-11 [14] = experiment: Antitumor activity against human MV4-11 cells xenografted in Balb/c nude mouse assessed as tumor growth inhibition at 80 mg/kg, po administered daily for 21 days relative to control; format: functional; settings: MV4-11, po, 504 h, time 21 day, read-out: TGI
How it was run: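 Female BALB/c nude mice (6–8 weeks) given ~5 × 10^6 MV4-11 cells in 0.2 mL PBS into the flank; at 100–150 mm3 randomized (6/group) to vehicle (0.9% saline) or 40, 80, 120 mg/kg oral (hydrochloride salt) daily for 21 days. Volume = length × width²/2 every other day; GI% = [1 − (TVt − TV0)/(CVt − CV0)] × 100%.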

[15] = biological target: Protein arginine N-methyltransferase 5 (Homo sapiens, UniProt O14744); experiment: Inhibition of PRMT5 (unknown origin) assessed as effect on H3R8/H4R3 methylation incubated for 30 mins by Alphascreen assay; how it was run: as §3
[16] = Half life in Sprague-Dawley rat at 10 mg/kg, po measured upto 24 hrs by LC-MS/MS analysis; format: ADME, organism-based; settings: in vivo; how it was run: as §5
[17] = Permeability of compound at pH 7.4 incubated for 4 hrs by PAMPA assay; format: ADME; settings: read-out: permeability
How it was run: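 Double-sink PAMPA: compound diluted in pH 7.4 donor buffer, permeation through artificial membrane to acceptor over 4 h at 25 °C; donor and acceptor read by UV; mean ± SD of three independent experiments.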

[18] = biological target: Histone-lysine N-methyltransferase EZH2 (Homo sapiens, UniProt Q15910); experiment: Inhibition of EZH2 (unknown origin) assessed as effect on H3K27 methylation incubated for 30 mins by Alphascreen assay; how it was run: as §3
Histone-lysine N-methyltransferase EZH2, sequence (Q15910 whole entry): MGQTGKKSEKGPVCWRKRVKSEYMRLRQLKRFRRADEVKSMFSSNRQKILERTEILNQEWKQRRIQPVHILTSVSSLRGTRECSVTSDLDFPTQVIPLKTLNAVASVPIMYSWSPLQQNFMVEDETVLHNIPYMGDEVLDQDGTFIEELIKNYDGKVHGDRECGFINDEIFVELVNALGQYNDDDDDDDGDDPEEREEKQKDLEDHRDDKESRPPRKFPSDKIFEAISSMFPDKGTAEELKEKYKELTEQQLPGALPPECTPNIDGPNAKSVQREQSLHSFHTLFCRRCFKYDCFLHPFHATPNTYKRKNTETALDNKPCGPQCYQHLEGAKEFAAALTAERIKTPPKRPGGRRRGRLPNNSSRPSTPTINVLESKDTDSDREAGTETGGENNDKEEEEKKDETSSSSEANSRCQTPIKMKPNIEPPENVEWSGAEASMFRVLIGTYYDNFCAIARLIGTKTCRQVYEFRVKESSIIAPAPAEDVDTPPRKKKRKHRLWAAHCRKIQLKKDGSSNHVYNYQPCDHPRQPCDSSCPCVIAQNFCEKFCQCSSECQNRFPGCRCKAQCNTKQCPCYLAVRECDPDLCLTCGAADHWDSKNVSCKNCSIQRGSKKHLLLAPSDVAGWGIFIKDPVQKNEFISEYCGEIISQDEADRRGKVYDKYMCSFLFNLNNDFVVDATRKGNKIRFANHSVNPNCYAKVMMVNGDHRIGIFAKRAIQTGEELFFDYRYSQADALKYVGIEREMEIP

[19] = AUC (0 to t) in Sprague-Dawley rat at 2 mg/kg, iv measured upto 24 hrs by LC-MS/MS analysis; format: ADME, organism-based; set-up: route intravenous, dose 2 mg/kg, time <=24; settings: in vivo
[20] = biological target: WD repeat-containing protein 5 (Homo sapiens) (UniProt P61964); experiment: Binding affinity to WDR5 (unknown origin) assessed as change in entropy by isothermal titration calorimetry assay
[21] = Metabolic stability in rat liver microsomes assessed as half life at 1 uM in presence of NADPH by LC-MS/MS analysis; format: ADME, Microsome; how it was run: as §1
MOLM-13 = experiment: Antiproliferative activity against human MOLM-13 cells assessed as cell viability incubated for 72 hrs by CCK8 assay; format: functional, cell-based; settings: MOLM-13, 72 h; how it was run: as §4
K562 = experiment: Antiproliferative activity against human K562 cells assessed as cell viability incubated for 72 hrs by CCK8 assay; format: functional, cell-based; settings: K562, 72 h; how it was run: as §4

- CLH [1]: 15 µL/min/mg
- IC50 [3]: > 100 µM
- half-life [4]: 1.7 h
- CL/F [5]: 97.2 mL/min/kg
- MRT [6]: 1.18 h
- Vd/F [7]: 37.1 L/kg
- inhibition [8]: Active
- CLH [9]: 14.1 µL/min/mg
- MRT [11]: 5.42 h
- inhibition [13]: Dose-Dependent Effect
- IC50 [15]: > 100 µM
- half-life [16]: 4.94 h
- Papp at 4 h [17]: 20.2 ×10⁻⁶ cm/s
- IC50 [18]: > 100 µM
- AUC(0-t) at 24 h [19]: 411 ng·h/mL
- -TdeltaS [20]: 2.51 kcal/mol
- half-life at 1 µM [21]: 1.1 h
- IC50 (MOLM-13): 13.1 µM
- IC50 (K562): > 100 µM
SMILES: CN1CCN(c2cc(F)c(-c3ccc(C(=O)N(C)C)cc3)cc2Nc2ncnc(Cl)c2N)CC1
- inhibition in vivo at 40 mg/kg (MV4-11 [2]): 36.4%
- IC50 (HUVEC): > 100 µM
- Activity [10]: Non-Toxic
- inhibition in vivo at 120 mg/kg (MV4-11 [12]): 56.8%
- inhibition in vivo at 80 mg/kg (MV4-11 [14]): 53.6%
